Measured values reported in ChEMBL document CHEMBL1123478, “Synthesis and antineoplastic activity of bis[[[(alkylamino)carbonyl]oxy]methyl]-substituted 3-pyrrolines as prodrugs of tumor inhibitory pyrrole bis(carbamates)” (1986).
Several values for one entry are separate records, joined by “and”; a condition that tells them apart may be missing. Equal values may be shown once.

How the values were obtained:
P388 [1] = assay: Compound was tested for antitumor activity against P388 lymphocytic leukemia at the dose 400 mg/kg; assay type: functional, Mus musculus
Outline: (§1)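 P388 leukemia ascitic fluid implanted intraperitoneally into CD2F1 mice. Dosing was intraperitoneal, starting 24 h after inoculation, once daily for five doses, as a suspension in saline and Tween 80 made fresh each day. Some compounds were given in Klucel (hydroxypropylcellulose) or in saline/Tween/alcohol instead. Acute toxicity was checked on day 5 and the study was evaluated on day 30.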

P388 [2] = assay: Compound was tested for antitumor activity against P388 lymphocytic leukemia at the dose 50 mg/kg; assay type: functional, Mus musculus; outline: as §1
Mus musculus [3] = assay: Body weight difference the relation of the test animal to control animal weight was calculated at the 200 mg/kg doses; assay type: functional; outline: as §1
P388 [4] = assay: Compound was tested for antitumor activity against P388 lymphocytic leukemia at the dose 200 mg/kg; assay type: functional, Mus musculus; outline: as §1
Mus musculus [5] = assay: Body weight difference the relation of the test animal to control animal weight was calculated at the 50 mg/kg doses; assay type: functional; outline: as §1
Mus musculus [6] = assay: Body weight difference the relation of the test animal to control animal weight was calculated at the 400 mg/kg doses; assay type: functional; outline: as §1
Mus musculus [7] = assay: Body weight difference the relation of the test animal to control animal weight was calculated at the 100 mg/kg doses; assay type: functional; outline: as §1
P388 [8] = assay: Compound was tested for antitumor activity against P388 lymphocytic leukemia at the dose 100 mg/kg; assay type: functional, Mus musculus; outline: as §1
P388 [9] = assay: Compound was tested for antitumor activity against P388 lymphocytic leukemia at the dose 60 mg/kg; assay type: functional, Mus musculus; outline: as §1
Mus musculus [10] = assay: Body weight difference the relation of the test animal to control animal weight was calculated at the 120 mg/kg doses; assay type: functional; outline: as §1
P388 [11] = assay: Compound was tested for antitumor activity against P388 lymphocytic leukemia at the dose 120 mg/kg; assay type: functional, Mus musculus; outline: as §1
Mus musculus [12] = assay: Body weight difference the relation of the test animal to control animal weight was calculated at the 60 mg/kg doses; assay type: functional; outline: as §1
Mus musculus [13] = assay: Body weight difference the relation of the test animal to control animal weight was calculated at the 480 mg/kg doses; assay type: functional; outline: as §1
[14] = Rate constants were calculated for the compound by linear regression analysis
Mus musculus [15] = assay: Tumor cell population at the end of treatment relative to its size at the beginning of the treatment was calculated at the 240 mg/kg doses; assay type: functional; outline: as §1
Mus musculus [16] = assay: Body weight difference the relation of the test animal to control animal weight was calculated at the 240 mg/kg doses; assay type: functional; outline: as §1
Mus musculus [17] = assay: Tumor cell population at the end of treatment relative to its size at the beginning of the treatment was calculated at the 480 mg/kg doses; assay type: functional; outline: as §1
P388 [18] = assay: Compound was tested for antitumor activity against P388 lymphocytic leukemia at the dose 480 mg/kg; assay type: functional, Mus musculus; outline: as §1
Mus musculus [19] = assay: Tumor cell population at the end of treatment relative to its size at the beginning of the treatment was calculated at the 60 mg/kg doses; assay type: functional; outline: as §1
P388 [20] = assay: Compound was tested for antitumor activity against P388 lymphocytic leukemia at the dose 240 mg/kg; assay type: functional, Mus musculus; outline: as §1
Mus musculus [21] = assay: Tumor cell population at the end of treatment relative to its size at the beginning of the treatment was calculated at the 120 mg/kg doses; assay type: functional; outline: as §1
P388 [22] = assay: Compound was tested for antitumor activity against P388 lymphocytic leukemia at the dose 25 mg/kg; assay type: functional, Mus musculus; outline: as §1
Mus musculus [23] = assay: Tumor cell population at the end of treatment relative to its size at the beginning of the treatment was calculated at the 12.5 mg/kg doses; assay type: functional; outline: as §1
Mus musculus [24] = assay: Body weight difference the relation of the test animal to control animal weight was calculated at the 25 mg/kg doses; assay type: functional; outline: as §1
Mus musculus [25] = assay: Tumor cell population at the end of treatment relative to its size at the beginning of the treatment was calculated at the 25 mg/kg doses; assay type: functional; outline: as §1
Mus musculus [26] = assay: Tumor cell population at the end of treatment relative to its size at the beginning of the treatment was calculated at the 50 mg/kg doses; assay type: functional; outline: as §1
Mus musculus [27] = assay: Body weight difference the relation of the test animal to control animal weight was calculated at the 12.5 mg/kg doses; assay type: functional; outline: as §1
P388 [28] = assay: Compound was tested for antitumor activity against P388 lymphocytic leukemia at the dose 12.5 mg/kg; assay type: functional, Mus musculus; outline: as §1
Mus musculus [29] = assay: Tumor cell population at the end of treatment relative to its size at the beginning of the treatment was calculated at the 100 mg/kg doses; assay type: functional; outline: as §1
P388 [30] = assay: Compound was tested for antitumor activity against P388 lymphocytic leukemia at the dose 30 mg/kg; assay type: functional, Mus musculus; outline: as §1
Mus musculus [31] = assay: Tumor cell population at the end of treatment relative to its size at the beginning of the treatment was calculated at the 30 mg/kgd oses; assay type: functional; details: dose 30 mg/kg; outline: as §1
Mus musculus [32] = assay: Body weight difference the relation of the test animal to control animal weight was calculated at the 15 mg/kg doses; assay type: functional; outline: as §1
Mus musculus [33] = assay: Tumor cell population at the end of treatment relative to its size at the beginning of the treatment was calculated at the 15 mg/kg doses; assay type: functional; outline: as §1
Mus musculus [34] = assay: Body weight difference the relation of the test animal to control animal weight was calculated at the 30 mg/kg doses; assay type: functional; outline: as §1
P388 [35] = assay: Compound was tested for antitumor activity against P388 lymphocytic leukemia at the dose 15 mg/kg; assay type: functional, Mus musculus; outline: as §1
Mus musculus [36] = assay: Tumor cell population at the end of treatment relative to its size at the beginning of the treatment was calculated at the 150 mg/kg doses; assay type: functional; details: dose 15 mg/kg; in the assay text read “15 mg/kg doses” for “150 mg/kg doses”; outline: as §1
Mus musculus [37] = assay: Tumor cell population at the end of treatment relative to its size at the beginning of the treatment was calculated at the 7.5 mg/kg doses; assay type: functional; outline: as §1
P388 [38] = assay: Compound was tested for antitumor activity against P388 lymphocytic leukemia at the dose 7.5 mg/kg; assay type: functional, Mus musculus; outline: as §1
Mus musculus [39] = assay: Body weight difference the relation of the test animal to control animal weight was calculated at the 7.5 mg/kg doses; assay type: functional; outline: as §1

CC(C)NC(=O)OCC1=C(COC(=O)NC(C)C)C(C)(C)N(C)C1c1ccccc1 (configuration not stated)
T/C (P388 [1]): 107%
T/C (P388 [2]): 108%
BDW (Mus musculus [3]): -0.1 g
T/C (P388 [4]): 108%
BDW (Mus musculus [5]): 0.5 g
BDW (Mus musculus [6]): -2.3 g
BDW (Mus musculus [7]): -0.3 g
T/C (P388 [8]): 113%

COc1ccc(C2C(COC(=O)NC(C)C)=C(COC(=O)NC(C)C)CN2C)cc1 (configuration not stated)
T/C (P388 [9]): 158%
BDW (Mus musculus [10]; 120 mg/kg): -1.9 g and -1.2 g
T/C (P388 [11]): 110%

CC(C)NC(=O)OCc1cn2c(c1COC(=O)NC(C)C)-c1cc(Cl)c(Cl)cc1CC2
BDW (Mus musculus [12]): -0.4 g
T/C (P388 [9]): 86%
BDW (Mus musculus [10]): -2.2 g
BDW (Mus musculus [13]): -3.2 g
K' [14]: 0.00154 abs/time
KE (Mus musculus [15]): 0.1
BDW (Mus musculus [16]): -2.3 g
KE (Mus musculus [17]): 5.05
T/C (P388 [18]): 185%
KE (Mus musculus [19]): -1.54
T/C (P388 [20]): 137%
T/C (P388 [11]): 130%
KE (Mus musculus [21]): -0.68

CNC(=O)OCC1=C(COC(=O)NC)[C@@H](c2ccccc2)N(C)[C@H]1c1ccccc1
T/C (P388 [2]): 154%
T/C (P388 [22]): 136%
KE (Mus musculus [23]): -1.16
BDW (Mus musculus [24]): -1.4 g
BDW (Mus musculus [5]): -1.7 g
KE (Mus musculus [25]): 0
KE (Mus musculus [26]): 1.06
BDW (Mus musculus [27]): -0.1 g
BDW (Mus musculus [7]): -4.3 g
T/C (P388 [28]): 116%

CC(C)NC(=O)OCC1=C(COC(=O)NC(C)C)C(c2ccccc2)N(C)C1 (configuration not stated)
T/C (P388 [2]): 145%
T/C (P388 [22]): 136%
KE (Mus musculus [23]): 0.84
BDW (Mus musculus [24]): -0.9 g
BDW (Mus musculus [5]): -2 g
KE (Mus musculus [25]): 0
KE (Mus musculus [26]): 0.53
BDW (Mus musculus [27]): 0 g
KE (Mus musculus [29]): 5.18
BDW (Mus musculus [7]): -2.2 g
T/C (P388 [8]): 225%
T/C (P388 [28]): 121%

CC(C)NC(=O)OCc1cn(C)c(-c2ccc(F)cc2)c1COC(=O)NC(C)C
BDW (Mus musculus [12]): -2.7 g
T/C (P388 [30]): 188%
KE (Mus musculus [31]): 0.21
K' [14]: 0.0516 abs/time
BDW (Mus musculus [32]): -0.4 g
KE (Mus musculus [33]): 0.04
BDW (Mus musculus [34]): -2.2 g
T/C (P388 [35]): 145%

Cc1c(COC(=O)NC(C)C)c(COC(=O)NC(C)C)c(-c2ccccc2)n1C
K' [14]: 1.68 abs/time

CC(C)NC(=O)OCC1=C(COC(=O)NC(C)C)C(c2ccc(Cl)c(Cl)c2)N(C)C1 (configuration not stated)
BDW (Mus musculus [12]): -1.3 g
T/C (P388 [9]): 110%
BDW (Mus musculus [10]): -1.6 g
BDW (Mus musculus [16]): -2.5 g
T/C (P388 [20]): 119%
T/C (P388 [11]): 117%

CC(C)NC(=O)OCC1=C(COC(=O)NC(C)C)[C@@H](c2ccccc2)N(C)[C@H]1c1ccccc1
T/C (P388 [2]): 145%
T/C (P388 [22]): 139%
KE (Mus musculus [23]): -0.9
BDW (Mus musculus [24]): -1.2 g
BDW (Mus musculus [5]): -2.3 g
KE (Mus musculus [25]): 0.16
KE (Mus musculus [26]): 0.53
BDW (Mus musculus [27]): 0 g
KE (Mus musculus [29]): 3.06
BDW (Mus musculus [7]): -3 g
T/C (P388 [8]): 189%
T/C (P388 [28]): 120%

COc1ccc(-c2c(COC(=O)NC(C)C)c(COC(=O)NC(C)C)cn2C)cc1
BDW (Mus musculus [12]): -0.8 g
T/C (P388 [9]): 164%
T/C (P388 [30]): 117%
KE (Mus musculus [31]): -0.08
K' [14]: 0.231 abs/time
KE (Mus musculus [36]): -0.06
BDW (Mus musculus [32]): 0 g
BDW (Mus musculus [34]): 0.4 g
T/C (P388 [35]): 123%
KE (Mus musculus [19]): 0.1

CC(C)NC(=O)OCc1cn(C)c(-c2ccccc2)c1COC(=O)NC(C)C
BDW (Mus musculus [12]): -4 g
BDW (Mus musculus [10]): -4.6 g
T/C (P388 [30]): 100%
KE (Mus musculus [31]): -0.15
K' [14]: 0.0935 abs/time
KE (Mus musculus [37]): -0.04
BDW (Mus musculus [32]): -0.1 g
KE (Mus musculus [33]): -0.04
T/C (P388 [38]): 127%
BDW (Mus musculus [39]): 0.1 g
BDW (Mus musculus [34]): -2.3 g
T/C (P388 [35]): 148%

COc1ccc2c(c1)CCn1cc(COC(=O)NC(C)C)c(COC(=O)NC(C)C)c1-2
K' [14]: 0.449 abs/time
KE (Mus musculus [37]): 0.16
BDW (Mus musculus [32]): -3 g
KE (Mus musculus [33]): -0.04
T/C (P388 [38]): 175%
BDW (Mus musculus [39]): -2.6 g
BDW (Mus musculus [34]): -3.1 g
T/C (P388 [35]): 125%

CC(C)NC(=O)OCc1cn(C)c(-c2ccc(Cl)c(Cl)c2)c1COC(=O)NC(C)C
BDW (Mus musculus [12]): -0.8 g
T/C (P388 [9]): 117%
BDW (Mus musculus [10]): -1.6 g
BDW (Mus musculus [13]): -3.6 g
K' [14]: 0.00605 abs/time
KE (Mus musculus [15]): 2.43
BDW (Mus musculus [16]): -2.7 g
KE (Mus musculus [17]): 3.4
T/C (P388 [18]): 169%
KE (Mus musculus [19]): -1.15
T/C (P388 [20]): 160%
T/C (P388 [11]): 133%
KE (Mus musculus [21]): -0.39

CC(C)NC(=O)OCC1=C(COC(=O)NC(C)C)C(c2ccc(F)cc2)N(C)C1 (configuration not stated)
BDW (Mus musculus [12]): -0.2 g
T/C (P388 [9]): 112%
BDW (Mus musculus [10]): -2.7 g
BDW (Mus musculus [16]): -2.7 g
T/C (P388 [20]): 137%
T/C (P388 [11]): 131%
